Residues, ends and D or L forms follow the SMILES beside them.
Columns and labels:
Assay type in all cases: cell-based, human
[1] = system: NO production in Ang II-stimulated EA.hy926 cells; assay: NO production; conditions: Ang II alone (1 µM, 24 h), compared with the untreated cells
In short: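 EA.hy926 cells were incubated with test compound and Ang II for 24 h. Nitrite in the medium was taken as the NO indicator. Medium was mixed 1:1 with Griess reagent (1% sulfanilamide, 0.1% naphthylethylenediamine dihydrochloride in 2.5% phosphoric acid) for 10 min at room temperature and read at 540 nm, with fresh medium as blank. Data are mean ± SD, at least 3 experiments.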

[2] = system: intracellular ROS in Ang II-stimulated EA.hy926 cells; assay: Intracellular ROS generation; conditions: Ang II alone (1 µM, 30 min), compared with the untreated cells
In short: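 Cells were seeded for 24 h, then pre-treated with test compound for 30 min. Ang II (1 µM) was added for a further 30 min at 37°C. Cells were loaded with 40 µM carboxy-DCFH-DA, and DCF fluorescence plus DAPI were imaged by fluorescence microscopy.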

[3] = system: iNOS expression in Ang II-stimulated EA.hy926 cells; assay: iNOS expression by western blot; conditions: 24 h
In short: (§1)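 Ang II-stimulated EA.hy926 cells were lysed for 60 min in Tris/EDTA/NP-40 buffer with phosphatase and protease inhibitors, and protein was measured by BCA. Each lane took 40 µg protein on SDS-PAGE, transferred to nitrocellulose and blocked 2 h in 5% milk/TBS-T. Primary antibodies (1:1,000) were applied overnight at 4°C and secondaries at 1:3,000, with ECL detection and densitometry. Data are mean ± SD, at least 3 experiments.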

[4] = system: ET-1 expression in Ang II-stimulated EA.hy926 cells; assay: ET-1 expression by western blot; conditions: 24 h
In short: as §1

[5] = system: p38 MAPK phosphorylation in EA.hy926 cells; assay: Phosphorylation of p38 MAPK by western blot; conditions: 30 min
In short: as §1

[6] = system: ERK phosphorylation in EA.hy926 cells; assay: Phosphorylation of ERK by western blot; conditions: 30 min
In short: as §1

[7] = system: JNK phosphorylation in EA.hy926 cells; assay: Phosphorylation of JNK by western blot; conditions: 30 min
In short: as §1

EA.hy926 cells = assay: Cell viability by MTT assay; conditions: 62.5, 125 and 250 µM, up to 250 µM; presence or absence of Ang II (1 µM); 24 h
In short: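 EA.hy926 cells were grown in DMEM with 10% FBS, penicillin and streptomycin at 37°C in 5% CO2. Cells were treated with Ang II (1 µM) plus test compound (62.5, 125 or 250 µM) for 24 h at 37°C, then with MTT for 4 h. Plates were spun and formazan was dissolved in DMSO, read at 540 nm. Data are mean ± SD of at least 3 experiments, compared by unpaired t-test.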

Compound | NO generation, Ang II alone [1] | ROS fluorescence intensity, Ang II alone [2] | iNOS expression, Ang II alone [3] | ET-1 expression, Ang II alone [4] | phosphorylated p38 MAPK, Ang II alone [5] | phosphorylated ERK, Ang II alone [6] | phosphorylated JNK, Ang II alone [7] | cytotoxic effect (MTT) (EA.hy926 cells)
angiotensin II (DRVYIHPF; Angiotensin-2; UniProt P01019 25-32, looked up) [Ang II] | markedly induced NO generation | increased markedly | markedly increased | markedly increased | elevated | elevated | elevated | –
CSCC[C@H](NC(=O)[C@@H](N)[C@@H](C)O)C(=O)N[C@@H](CCC(=O)O)C(=O)N1CCC[C@H]1C(=O)NCC(=O)N[C@@H](CCCCN)C(=O)N1CCC[C@H]1C(=O)O [purified peptide, Thr-Met-Glu-Pro-Gly-Lys-Pro] (H-TMEPGKP-OH) | – | – | – | – | – | – | – | No significant toxic effects

— paper PMC5403476 (International Journal of Molecular Medicine, 2017)
